The nature of the test: Bax/Bak-independent caspase signal in fibroblasts – cell-based, mouse embryonic fibroblasts, luminescence, dry powder, set 3, counter-screen for A1 inhibitor project, dose response (AID 504403). Particulars: Bax/Bak-/- MEF caspase activation, CaspaseGlo luminescence, 3 h. In outline:
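System: Bax/Bak double-knockout mouse embryonic fibroblasts (MEFs) / Times: compound 3 h at 37 °C, pre-read cooling 30 min / Read-out: caspase activation signal flagging off-target or toxic effects / Buffer or medium: RPMI-1640, 10% heat-inactivated FBS / Technique: Caspase-Glo luminescent caspase assay / Doses: pin-transferred compound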
A general note: The purpose of a counterscreen is to sort out artefacts and off-target activity.

Where [1] appears, read: measured here: test 2 replicate, at 35 µM, stronger effect = higher value.

The structures appear in SMILES notation. Calls of active or inactive are those of the source.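 Rule for the calls: active = active in every replicate test, each curve reaching caspase activation of 10% of the positive control signal; inconclusive = replicate tests disagree, some active and some inactive; inactive = inactive in every replicate test.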

With `COc1nc2ccccc2c(Cl)c1[N+](=O)[O-]`, the caspase activation (at 35 µM (top of the series)) was 0.674% (inactive) and the caspase activation under setting [1] is 0.222%.
Taken in the same sequence, the figures for `Cn1c(=O)c(Sc2ccccn2)c(Sc2ccccn2)c2ccccc21` were 0.166% (inactive) and -0.337%.
As to `COCCn1c(=O)c([N+](=O)[O-])c(Sc2ccc(C)cc2)c2ccccc21`, the caspase activation was 0.682% (inactive) (at 35 µM (top of the series)) and -0.602% under setting [1].
Taken in the same sequence, the figures for `O=c1[nH]c2ccccc2c(Cl)c1[N+](=O)[O-]` were 0.348% (inactive) and 0.47%.
For the compound `O=c1c([N+](=O)[O-])c(Cl)c2ccccc2n1Cc1ccccc1`, the caspase activation by setting is: (at 35 µM (top of the series)) -0.005% (inactive); under setting [1], 3.16%.
Regarding `Cc1ccc(Sc2c(Sc3ccc(C)cc3)c3ccccc3n(Cc3ccccc3)c2=O)cc1`, the caspase activation by setting is: (at 35 µM (top of the series)) 0.02% (inactive); under setting [1], -0.616%.
Regarding `Cc1ccc(Sc2c(Sc3ccc(C)cc3)c3ccccc3n(C)c2=O)cc1`, the caspase activation (at 35 µM (top of the series)) was -0.06% (inactive) and the caspase activation under setting [1] is -0.477%.
Taken in the same sequence, the figures for `CCn1c(=O)c([N+](=O)[O-])c(Cl)c2ccccc21` were 1.21% (inactive) and 3.07%.
On the same counts, the results for `Cn1c(=O)c([N+](=O)[O-])c(S(C)(=O)=O)c2ccccc21` are -0.102% (inactive) and -0.421%.
Consider `CC1(C)CCC(c2ccc(Cl)cc2)=C(CN2CCN(c3ccc(C(=O)NS(=O)(=O)c4ccc(N[C@H](CCN5CCOCC5)CSc5ccccc5)c(S(=O)(=O)C(F)(F)F)c4)cc3)CC2)C1`, for which the result under setting [1] was inactive.
With `O=C(COc1ccc(Cl)cc1Cl)NNc1nc(N2CCOCC2)nc(N2CCOCC2)n1`, the caspase activation by setting is: (at 35 µM (top of the series)) -0.22% (inactive); under setting [1], 0.018%.
Consider `COc1nc2ccccc2c(Sc2ccc(C)cc2)c1[N+](=O)[O-]`, for which the caspase activation (at 35 µM (top of the series)) was 0.017% (inactive) and the caspase activation under setting [1] was -0.171%.
With `Cc1ccc(S(=O)(=O)c2c([N+](=O)[O-])c(=O)n(C)c3ccccc23)cc1`, the caspase activation is, setting by setting: (at 35 µM (top of the series)) 0.276% (inactive); under setting [1], 0.073%.
On the same counts, the results for `COc1ccc(CCNc2nc(N3CCOCC3)nc(N3CCOCC3)n2)cc1OC` are 0.042% (inactive) and 0.071%.
On the same counts, the results for `CCn1c(=O)c(Sc2ccc(C)cc2)c(Sc2ccc(C)cc2)c2ccccc21` are 0.078% (inactive) and -0.17%.
On to `CCn1c(=O)c([N+](=O)[O-])c(Sc2ccc(C)cc2)c2ccccc21`, for which the caspase activation reads like this: (at 35 µM (top of the series)) -0.025% (inactive); under setting [1], -0.559%.
On to `Cn1c(=O)c([N+](=O)[O-])c(Cl)c2ccccc21`, for which the caspase activation by setting is: (at 35 µM (top of the series)) 0.366% (inactive); under setting [1], -0.494%.
Taken in the same sequence, the figures for `Cc1ccc(Sc2c([N+](=O)[O-])c(=O)n(C)c3ccccc23)cc1` were 0.309% (inactive) and -0.613%.
Turning to `COCCn1c(=O)c(Sc2ccc(C)cc2)c(Sc2ccc(C)cc2)c2ccccc21`, the caspase activation reads like this: (at 35 µM (top of the series)) -0.103% (inactive); under setting [1], -0.586%.
As to `COc1c([N+](=O)[O-])c(=O)n(C)c2ccccc12`, the caspase activation (at 35 µM (top of the series)) is 0.061% (inactive) and the caspase activation under setting [1] was determined as 0.257%.
Taken in the same sequence, the figures for `Cn1c(=O)c([N+](=O)[O-])c(Sc2ccccn2)c2ccccc21` were 0.303% (inactive) and 0.033%.
Taken in the same sequence, the figures for `COc1ccc(N2CCN(c3nc(NCCc4ccc(OC)c(OC)c4)nc(N4CCOCC4)n3)CC2)cc1` were 0.143% (inactive) and 0.46%.
Taken in the same sequence, the figures for `O=c1[nH]c2ccccc2c(O)c1[N+](=O)[O-]` were 0.504% (inactive) and -0.232%.
For `C/C(=N\Nc1nc(N2CCCCC2)nc(N2CCCCC2)n1)c1ccc(F)cc1`, the caspase activation reads like this: (at 35 µM (top of the series)) -0.284% (inactive); under setting [1], -0.01%.
As for `Cc1ccc(Sc2c([N+](=O)[O-])c(=O)n(Cc3ccccc3)c3ccccc23)cc1`, the caspase activation by setting is: (at 35 µM (top of the series)) 1.91% (inactive); under setting [1], -0.307%.
For `COc1ccc(CCNc2nc(N3CCCC3)nc(N3CCCC3)n2)cc1OC`, the caspase activation was 0.084% (inactive) (at 35 µM (top of the series)) and 0.515% under setting [1].
Consider `COCCn1c(=O)c([N+](=O)[O-])c(Cl)c2ccccc21`, for which the caspase activation runs as follows: (at 35 µM (top of the series)) 0.693% (inactive); under setting [1], -0.136%.

These data come from PubChem BioAssay AID504403 (Broad Institute, 2011).
